Bioassay records (PubChem)
HSP90 refold inh: inhibitors of HSP90 luciferase refolding in rabbit reticulocyte lysate; luciferase refolding luminescence, 3 h; inhibition, % at 5.6 µM; AID 1789; 0.91% of 290,000 active;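 active = inhibition above the screen-wide mean plus 3 SD, computed separately per campaign, cut at about 16% in these data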;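 also: 0% = DMSO wells and 100% = 60 µM geldanamycin wells; inhibitors lower the luminescence because luciferase stays unfolded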
SENP7 block: SENP7 protease inhibition; recombinant SENP7, Z-RLRGG-aminoluciferin luminescence, 40 min; inhibition, % at 5 µM; 1.5% of 330,000 active; AID 434973;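 active = inhibition above about 50% at the single test dose, limit read from the data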;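 also: plate controls were DMSO with enzyme for no effect and no enzyme buffer wells for full effect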
SENP6 inh: inhibitors of human SENP6 protease; Q9GZR1; Recombinant SENP6 catalytic domain, aminoluciferin luminescence; inhibition, % at 10 µM; 1.8% of 330,000 active; AID 2599;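 active = inhibition above about 50% at the single tested dose, limit read from the data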;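 also: plate controls were DMSO wells with enzyme for no effect and DMSO wells lacking enzyme for full effect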
Target sequence (Q9GZR1 628-1112 limits assumed): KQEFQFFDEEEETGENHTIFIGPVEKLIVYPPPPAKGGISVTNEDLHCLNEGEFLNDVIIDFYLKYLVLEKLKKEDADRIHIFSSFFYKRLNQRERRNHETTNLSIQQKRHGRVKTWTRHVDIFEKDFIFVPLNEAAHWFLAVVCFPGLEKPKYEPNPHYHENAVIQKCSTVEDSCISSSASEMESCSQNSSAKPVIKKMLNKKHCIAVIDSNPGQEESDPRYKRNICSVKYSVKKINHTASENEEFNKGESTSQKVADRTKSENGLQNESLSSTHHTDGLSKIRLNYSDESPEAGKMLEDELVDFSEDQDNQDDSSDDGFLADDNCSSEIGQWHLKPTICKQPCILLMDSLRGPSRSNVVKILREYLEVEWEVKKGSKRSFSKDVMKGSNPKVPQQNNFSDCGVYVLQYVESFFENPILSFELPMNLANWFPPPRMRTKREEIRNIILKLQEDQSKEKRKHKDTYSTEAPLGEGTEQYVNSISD
SENP1 inh: blocks the human SENP1 SUMO protease catalytic domain; Q9P0U3; recombinant SENP1 catalytic domain, CyPet-SUMO1-YPet FRET cleavage; inhibition, % at 10 µM; 0.21% of 360,000 active; AID 624204;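 active = inhibition at least 30% at 10 µM, raw YFP signal under a set limit, fluorescence ratio 0.5 to 1.5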;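 also: 0% = enzyme with DMSO and 100% = no enzyme wells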
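Controls: no-enzyme wells low, DMSO-plus-enzyme wells high control. Test system: human recombinant His6-tagged SENP1 catalytic domain enzyme. Reagent: SFCypet-SUMO1-SFYpet FRET protein substrate, 25 nM final. Doses: one dose per compound, 10 µM, 0.5% DMSO. Detection: FRET, CFP and YFP emission. Timing: 50 min reaction at room temperature.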
SENP8 block-1: blocks the human protease SENP8. purified SENP8, Z-RLRGG-aminoluciferin cleavage, luminescence. 1.2% of 330,000 active. AID 2540. inhibition, % at 10 µM; in the data active = inhibition above about 50%
Target sequence (Q96LD8 whole entry, looked up): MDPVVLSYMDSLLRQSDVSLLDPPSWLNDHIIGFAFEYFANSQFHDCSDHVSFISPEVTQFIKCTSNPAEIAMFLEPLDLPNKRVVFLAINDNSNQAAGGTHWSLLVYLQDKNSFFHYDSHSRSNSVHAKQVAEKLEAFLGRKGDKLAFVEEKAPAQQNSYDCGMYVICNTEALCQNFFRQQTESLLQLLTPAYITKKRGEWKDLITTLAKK
SENP8 block-2: inhibitors of human SENP8 protease; inhibition, % at 20 µM; recombinant SENP8, Nedd8 substrate fluorescence; AID 602440; 0.64% of 360,000 active; in the data active = inhibition mostly above about 40%, no sharp cut-off; inactive = mostly below about 27%
HSP90 confirm: HSP90 inhibition, confirmation assay. rabbit reticulocyte lysate, luciferase refolding luminescence, 3 h. shares compounds with HSP90 refold inh. AID 1846. inhibition, % at 5.9 µM. 64% of 2,300 active; in the data active = inhibition above about 18%;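 also: 0% = vehicle wells and 100% = reference inhibitor wells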
luciferase ctr: firefly luciferase inhibition, HSP90 counter-screen; purified native firefly luciferase, luminescence; AID 1847; shares compounds with HSP90 refold inh; inhibition, % at 5.9 µM; 48% of 2,300 active;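 active = inhibition above the mean inhibition of all tested sample wells plus 3 SD, cut at about 10% in these data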;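 also: 0% = DMSO with luciferase and 100% = wells lacking luciferase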
An asterisk follows results filed as active; / = no result shown. A selection: hits, their analogues and other compounds. The true share with any hit is near 2.9%.

SMILES | HSP90 refold inh | SENP7 block | SENP6 inh | SENP1 inh | SENP8 block-1 | SENP8 block-2 | HSP90 confirm | luciferase ctr
CC(C)c1ccc(S(=O)(=O)/N=C2/C=CC(=O)c3ccccc32)cc1 | 2 | 13 | 27 | / | 6 | / | / | /
COc1ccc(CCNC(=O)COc2ncnc3ccccc23)cc1OC | 62* | 3 | 15 | 1 | -5 | 12 | -6 | -11
Cc1nnc(SCC(=O)OC2CC(C)CCC2C(C)C)[nH]c1=O (centres undefined) | 0 | -2 | -8 | 1 | -3 | 6 | / | /
Cc1ccc(S(=O)(=O)NN2C(=O)/C(=C/c3cccc(F)c3)SC2=S)cc1 | -2 | -4 | 7 | 4 | 8 | 24 | / | /
Cc1cc(OC(=O)c2cc(C(F)(F)F)cc(C(F)(F)F)c2)c([N+](=O)[O-])c(=O)[nH]1 | 0 | 2 | -6 | 0 | -4 | 31 | / | /
CSc1cccc(CNC(=O)C2CCC(=O)N(CCc3ccccc3)C2)c1 (centres undefined) | / | / | / | -2 | / | -5 | / | /
C=C(C)COC(=O)C1CC2OC2CC1C(=O)OCC(=C)C (centres undefined) | / | / | / | -1 | / | 15 | / | /
S=C(NCc1ccccc1)N1CCN(C(=S)NCc2ccccc2)CC1 | / | -9 | -1 | 2 | 5 | 13 | / | /
COc1ccc(-c2nc(C#N)c(NCc3ccc(C)cc3)o2)cc1OC | -4 | 0 | -24 | 0 | -3 | -473 | / | /
COc1ccc(/C=C2/SC(=S)N(NS(=O)(=O)c3ccccc3)C2=O)cc1 | -1 | 6 | 27 | 1 | 10 | 20 | / | /
NC(=O)Cc1ncc(C(F)(F)F)cc1Cl | 25* | -7 | -27 | 3 | -1 | 14 | -1 | -5
CN1/C(=C\C(=O)c2cccnc2)C(C)(C)c2ccccc21 | -3 | -3 | -17 | -26 | -13 | -183 | / | /
C=Cc1ccc(C2=CC(=O)C[C@H](c3ccc(OC)cc3)C2)cc1 | / | -10 | -25 | 1 | -16 | 5 | / | /
COCCn1c(N)c(C#N)c2nc3ccccc3nc21 | 8 | 25 | 47 | -40 | 23 | -313 | / | /
Cc1cc(N=Nc2ccc(C)c(N=Nc3cc(C)c(N)cc3N)c2)c(N)cc1N | 17* | 6 | 52* | 16 | 53* | 31 | 33* | 51*
CC(C)c1ccc(-n2cccc2/C=C2/C(=N)N3C=CSC3=NC2=O)cc1 | 32* | -7 | -10 | -34 | -11 | -4 | 22* | 3
O=C(/C=C/c1cccnc1)c1ccccc1O | 2 | 0 | -5 | 1 | 4 | 0 | / | /
O=C(c1ccc(Cl)cc1)N1CCc2ccccc21 | 18* | 5 | -5 | 1 | -20 | 12 | -9 | -14
O=[N+]([O-])c1cccc(S(=O)(=O)[N-]c2nc3ccccc3nc2-n2cc[n+](Cc3ccccc3)c2)c1 | 2 | -9 | -13 | -10 | -3 | 7 | / | /
COc1ccc(C(=O)N/C(=C\c2cn(S(=O)(=O)N(C)C)c3ccccc23)C(=O)N2CCCC2)cc1 | / | / | / | -1 | / | -9 | / | /
CCCCCOc1ccc(C(=O)Nc2ccc(N3CCOCC3)cc2N2CCOCC2)cc1 | / | -1 | -3 | -5 | -1 | 25 | / | /
O=C1C(NS(=O)(=O)c2cccs2)=C(N2CCN(c3cccc(Cl)c3)CC2)C(=O)c2ccccc21 | 1 | 26 | 23 | 14 | 13 | 70* | / | /
O=C(NC1CC1)c1cc(=S)[nH]c2ccccc12 | / | -7 | -20 | 1 | -17 | -52 | / | /
CC(=O)NC1C(=O)N=C(SCc2ccccc2)NC1=O (centres undefined) | 49* | -3 | 4 | 3 | -2 | 7 | 2 | -5
COc1ccc(C(=O)O/N=C(\N)c2ccccn2)c(OC)c1 | 43* | 32 | 22 | 0 | 8 | 3 | 11 | 3
SMILES | HSP90 refold inh | SENP7 block | SENP6 inh | SENP1 inh | SENP8 block-1 | SENP8 block-2 | HSP90 confirm | luciferase ctr
COc1cc2cc(C(=O)Nc3ccc4c(c3)OCCO4)[nH]c2cc1OC | 36* | 0 | -2 | -2 | -5 | -54 | 62* | 58*
COc1cc(SC)ccc1C(=O)Nc1ccon1 | 3 | -6 | -14 | 1 | -10 | 8 | / | /
CC(C)(C)c1ccc(-c2nnc3sc(-c4ccccn4)nn23)cc1 | 40* | -7 | -7 | -1 | -3 | -14 | 54* | 26*
CS(=O)(=O)c1cc(N2CCOCC2)ccc1CNC[C@H]1O[C@@H](n2cnc3c(=O)[nH]c(N)nc32)[C@H](O)[C@@H]1O | / | / | / | -3 | / | -59 | / | /
CCOc1cc(C(c2c(C)[nH][nH]c2=O)c2c(C)[nH][nH]c2=O)ccc1OC(=O)c1cccc([N+](=O)[O-])c1 | 9 | 17 | -13 | 0 | -2 | 34 | / | /
COC(=O)c1ccc(NC(=O)c2ccc(C)cc2)o1 | 30* | 8 | 10 | -1 | 1 | -5 | 37* | -16
COc1cc2nn(-c3ccccc3N)nc2cc1OC | / | / | / | -87 | / | -494 | / | /
C#CCOCCOCCOCCNc1nc(N2CCN(C(=O)[C@H]([C@@H](C)CC)n3cc([C@@H](N)Cc4ccc(O)cc4)nn3)CC2)nc(N2CCN(C(=O)[C@H](Cc3cc4ccccc4[nH]3)n3cc([C@@H](N)C(C)CC)nn3)CC2)n1 (some centres undefined) | 19* | -7 | -21 | / | 1 | / | 10 | -10
O=C(N=C1SC2CS(=O)(=O)CC2N1Cc1ccccc1)C1CC1 (centres undefined) | / | / | / | 1 | / | 3 | / | /
CCO[C@@H]1OC(C(=O)N2CCN(Cc3ccc4c(c3)OCO4)CC2)=C[C@H](c2ccc(C(F)(F)F)cc2)[C@H]1CCCO | 24* | -11 | -18 | 0 | -11 | 2 | 4 | -2
O=[N+]([O-])c1ccc(O)c(N=Cc2sc3ccccc3c2O)c1 | 21* | / | / | -48 | / | -108 | -2 | -10
CCOC(=O)c1ccc(-c2ccc(C=O)o2)cc1 | 30* | -5 | -6 | -4 | -21 | -437 | 52* | -13
O=C(O)c1ccc(N/N=C/c2cc3ccccc3nc2Cl)cc1 | 28* | 6 | 39 | -33 | 10 | -103 | 6 | -14
CCC/C=N/Nc1nc2ccccc2s1 | 20* | 39 | 5 | -3 | 47 | 4 | 11 | 2
CCC(=O)Nc1cccc(-c2cc3ccccc3oc2=O)c1 | 19* | 5 | 5 | 1 | 4 | -203 | 32* | 19*
OC(c1ccccc1)c1ncc(-c2cccc(OCc3ccccc3)c2)[nH]1 (centres undefined) | / | / | / | -2 | / | 7 | / | /
COc1ccccc1NC(=O)c1coc(=O)c(Br)c1 | 55* | -3 | -4 | -77 | -8 | -426 | 83* | -7
CCCCCn1c(=O)[nH]c2cc(C(=O)NCCCN3CCCCC3CC)ccc2c1=O (centres undefined) | -5 | 2 | -25 | -2 | -2 | -195 | / | /
CCN(CC)CCOC(=O)c1ccc(NC(=O)/C=C/c2cccs2)cc1 | 27* | 0 | 0 | -1 | -3 | -65 | 6 | -7
O=C(OCc1cn([C@H]2C[C@H](c3ccc(Cl)cc3)N(C(=O)C3CCCCC3)C[C@@H]2O)nn1)c1ccccc1 | / | / | / | 2 | / | -3 | / | /
CCN1CCN(Cc2ccc(NC(=O)Nc3ccccc3)cc2)CC1 | 20* | -4 | 6 | 3 | 0 | 14 | 29* | 9
